Experimental data pooled from the literature.
Protocols differ between the studies behind these lines.
SPHK1: Sphingosine kinase 1 (SPHK1, Homo sapiens, UniProt Q9NYA1)
PARP1: Poly [ADP-ribose] polymerase 1 (PARP1, Homo sapiens, UniProt P09874)
CNR1: Cannabinoid receptor 1 (CNR1, Homo sapiens, UniProt P21554)
PDE5A: cGMP-specific 3',5'-cyclic phosphodiesterase (PDE5A, Homo sapiens, UniProt O76074)
EDNRA: Endothelin-1 receptor (EDNRA, Homo sapiens, UniProt P25101)
EHMT1: Histone-lysine N-methyltransferase EHMT1 (EHMT1, Homo sapiens, UniProt Q9H9B1)
ADORA2A: Adenosine receptor A2a (ADORA2A, Homo sapiens, UniProt P29274)

`[H]/N=C(\N)N1CCC[C@H]1c1nc(-c2ccc(OCC=Cc3ccccc3C(F)(F)F)c(C(F)(F)F)c2)no1` has an inhibition of 0% (SPHK1; enzyme activity, inhibitor, radiometric; 1 µM).
`O=C(NCCNC(=O)c1n[nH]c(=O)c2ccccc12)c1cccc(CN2C(=O)CNC2=O)c1` has an inhibition of ~50% (PARP1; enzyme activity, inhibitor; 0.5 µM).
With `COc1ccc(-n2nc(OCCCN3CCCCC3)ccc2=O)cc1` the inhibition was 43.8% (CNR1; ligand displacement; 1 µM).
`O=C(c1ccc(Cl)cc1)N(Cc1ccccc1)C1CCCCC1` gave an inhibition of 11.1% (CNR1; cell-free assay; 10 µM).
With `CCCCCC=CCOc1ccc(-c2noc([C@@H]3CCCN3C(=N)N)n2)cc1C(F)(F)F` (mixture of isomers) the inhibition was 54% (SPHK1; enzyme activity, inhibitor, radiometric; 1 µM).
The inhibition of `COC(=O)[C@H]1Cc2c([nH]c3ccccc23)[C@@H](c2ccc(OC)c(OC)c2)N1C(=O)CCl` is reported as 70% (PDE5A; enzyme activity, inhibitor, FP; 50 µM).
With `CCN(Cc1ccccc1C(F)(F)F)C(=O)C1CCN(S(=O)(=O)c2ccc3[nH]ncc3c2)CC1` the inhibition was 1% (EDNRA; ligand displacement, radioligand; 10 µM).
The inhibition of `Cc1cc(-c2ccc(/N=N/c3ccc4c(S(=O)(=O)O)cc(S(=O)(=O)O)c(N)c4c3O)c(C)c2)ccc1/N=N/c1ccc2c(S(=O)(=O)O)cc(S(=O)(=O)O)c(N)c2c1O` is reported as 48% (EHMT1; cell-free assay; 10 µM).
The inhibition of `CN(C)C1CCN(CC#Cc2nn(C3CCCC3)c3nc(NCc4ccccc4)ncc23)C1` (centres unmarked) is reported as 3% (Serine/threonine-protein kinase TBK1 (TBK1, Homo sapiens, UniProt Q9UHD2); enzyme activity, inhibitor, FRET; 1 µM).
`O=c1oc2c(O)c(O)cc3c(=O)oc4c(O)c(O)cc1c4c23` has an inhibition of 6% (EHMT1; cell-free assay; 10 µM).
For `Nc1ccc2c(c1)CCCn1nnnc1-2`, the inhibition was 31% (PARP1; enzyme activity, inhibitor; 10 µM).
For `O=C(O[C@@H]1Cc2c(O)cc(O)cc2O[C@@H]1c1cc(O)c(=O)c2c(O)c(O)cc([C@H]3Oc4cc(O)cc(O)c4C[C@H]3OC(=O)c3cc(O)c(O)c(O)c3)c2c1)c1cc(O)c(O)c(O)c1`, the inhibition was 0% (EHMT1; cell-free assay; 10 µM).
The inhibition of `[H]/N=C(\N)N1CCC[C@H]1c1nc(-c2ccc(OCC=CCCCC)c(C(F)(F)F)c2)no1` is reported as 23% (SPHK1; enzyme activity, inhibitor, radiometric; 1 µM).
`COc1ccc([C@@H]2c3[nH]c4ccccc4c3C[C@H]3C(=O)N(C(C)(C)C)C(=O)N23)cc1OC` has an inhibition of 79% (PDE5A; enzyme activity, inhibitor, FP; 50 µM).
The inhibition of `O=C(Nc1ccc(S(=O)(=O)N2CCC(Cl)CC2)cc1)c1ccc([N+](=O)[O-])o1` is reported as 20% (CNR1; ligand displacement, radioligand; 10 µM).
`CC(C)(C)N1C(=O)[C@@H]2Cc3c([nH]c4ccccc34)[C@@H](c3ccc(Br)s3)N2C1=O` has an inhibition of 90% (PDE5A; enzyme activity, inhibitor, FP; 10 µM).
With `CCN1C(=O)[C@@H]2Cc3c([nH]c4ccccc34)[C@H](c3cccnc3)N2C1=O` the inhibition was 24% (PDE5A; enzyme activity, inhibitor, FP; 50 µM).
For `COc1ccc(CCc2ccc(-c3noc([C@@H]4CCCN4C(=N)N)n3)cc2C(F)(F)F)cc1`, the inhibition was 0% (SPHK1; enzyme activity, inhibitor, radiometric; 1 µM).
`COC(=O)[C@@H]1Cc2c([nH]c3ccccc23)[C@H](c2ccc(OC)c(OC)c2)N1` has an inhibition of 8% (PDE5A; enzyme activity, inhibitor, FP; 50 µM).
`O=c1[nH]c(-c2c[nH]c3ncccc23)nc2ccccc12` has an inhibition of 28% (PARP1; enzyme activity, inhibitor, ELISA; 10 µM).
`O=C(O)CCCCCCCCCCCC[C@@H]1C=CCC1` has an inhibition of -11% (EHMT1; cell-free assay; 10 µM).
`Oc1ccc(CCNc2ccc3oc(-c4ccco4)nc3c2)cc1` gave an inhibition of 15% (ADORA2A; ligand displacement, radioligand; 10 µM, cell membranes).
For `COc1cc(NC(C)=O)c(Cl)cc1C(=O)Nc1nccs1`, the inhibition was 11.8% (CNR1; cell-free assay; 10 µM).
The inhibition of `CCCNc1nc2ccccc2n1Cc1ccc(Cl)cc1` is reported as 11.1% (Kappa-type opioid receptor (OPRK1, Homo sapiens, UniProt P41145); ligand displacement; 10 µM).
The inhibition of `CCN(c1cc(C#CCN2CCOCC2)cc(C(=O)NCc2c(C)cc(C)[nH]c2=O)c1C)[C@H]1CC[C@H](N(C)CCOC)CC1` is reported as 9% (EHMT1; enzyme activity, inhibitor; 1 µM).
The inhibition of `CC(C)(C)N1C(=O)[C@H]2Cc3c([nH]c4ccccc34)[C@@H](c3cccnc3)N2C1=O` is reported as 90% (PDE5A; enzyme activity, inhibitor, FP; 50 µM).
With `[H]/N=C(\N)N1CCC[C@H]1c1nc(-c2ccc(OCC=Cc3cccc(C(F)(F)F)c3)c(C(F)(F)F)c2)no1` the inhibition was 0% (SPHK1; enzyme activity, inhibitor, radiometric; 1 µM).
`CN(C)c1ccc2nc3ccc(=[N+](C)C)cc-3sc2c1` has an inhibition of 30% (EHMT1; cell-free assay; 10 µM).
For `Ic1cccc2cnccc12`, the inhibition was 3% (CNR1; ligand displacement, radioligand; 10 µM).
With `O=c1c(O)cccc2c([C@H]3Oc4cc(O)cc(O)c4C[C@H]3O)cc(O)c(O)c12` the inhibition was 5% (EHMT1; cell-free assay; 10 µM).
`O=C(CSc1nc2nccnc2c(=O)n1CCc1ccccc1)Nc1nccs1` gave an inhibition of 8% (SPHK1; enzyme activity, inhibitor; 10 µM).
`COc1ccc(-c2nc3cc(CCCN4CCN(c5ccccc5)CC4)ccc3o2)cc1OC` gave an inhibition of 11% (ADORA2A; ligand displacement, radioligand; 10 µM, cell membranes).
With `O=C1CCCc2ccc(F)cc2N1` the inhibition was 0% (PARP1; enzyme activity, inhibitor; 10 µM).
For `CCN1C(=O)[C@@H]2Cc3c([nH]c4ccccc34)[C@@H](c3ccc(OC)c(OC)c3)N2C1=O`, the inhibition was 75% (PDE5A; enzyme activity, inhibitor, FP; 50 µM).
With `O=C(c1ccc(F)cc1)N(Cc1ccccc1)C1CCCCC1` the inhibition was 18% (CNR1; cell-free assay; 10 µM).
With `O=C1N=C(N2CCCCN2)S/C1=C\c1ccc(F)cc1O` the inhibition was < 10% (EDNRA; ligand displacement, radioligand; 10 µM).
`CCCc1ccc(CCc2ccc(-c3noc([C@@H]4CCCN4C(=N)N)n3)cc2C(F)(F)F)cc1` has an inhibition of 6% (SPHK1; enzyme activity, inhibitor, radiometric; 1 µM).
`O=C(CN1CCN(c2ccccc2)CC1)Nc1ccc2oc(-c3ccco3)nc2c1` has an inhibition of 12% (ADORA2A; ligand displacement, radioligand; 10 µM, cell membranes).
`Oc1cccc(Nc2nc(-c3ccc(F)cc3F)cs2)c1` gave an inhibition of 76% (ADORA2A; cell-free assay; 10 µM).
The inhibition of `COc1ccc(-c2nc3cc(CCN4CCN(c5ccccc5)CC4)ccc3o2)cc1OC` is reported as 5% (ADORA2A; ligand displacement, radioligand; 10 µM, cell membranes).
`CCCCC=CCOc1ccc(-c2noc([C@@H]3CCCN3C(=N)N)n2)cc1C(F)(F)F` has an inhibition of 18% (SPHK1; enzyme activity, inhibitor, radiometric; 1 µM).
The inhibition of `O=C(CN1CCNCC1)Nc1ccc2oc(-c3ccco3)nc2c1` is reported as 8% (ADORA2A; ligand displacement, radioligand; 10 µM, cell membranes).
With `CCN(CC)c1ccc(C2Nc3ccc(C(=O)c4ccccc4)cc3NC3=C2C(=O)CC(C)(C)C3)cc1` (centres unmarked) the inhibition was 12% (Histamine H4 receptor (HRH4, Homo sapiens, UniProt Q9H3N8); ligand displacement, radioligand; 10 µM).
With `COc1cccc2nc(-c3ccc(C(=O)N4CCN(C(=O)C5CC5)CC4)cc3F)[nH]c(=O)c12` the inhibition was 56% (PARP1; enzyme activity, inhibitor, ELISA; 10 µM).
For `CS(=O)(=O)Nc1cccc(-c2csc(NC(=O)CSc3nc4nccnc4c(=O)n3CCc3ccccc3)n2)c1`, the inhibition was 9% (SPHK1; enzyme activity, inhibitor; 10 µM).
For `COC(=O)[C@@H]1Cc2c([nH]c3ccccc23)[C@H](c2cccnc2)N1`, the inhibition was 72% (PDE5A; enzyme activity, inhibitor, FP; 50 µM).
`CCN1CCN(Cc2ccc(NC(=O)c3ccc(C)c(/C=C/c4cnc5[nH]ccc5c4OC)c3)cc2C(F)(F)F)CC1` has an inhibition of -23.9% (Serine/threonine-protein kinase A-Raf (ARAF, Homo sapiens, UniProt P10398); target engagement in cells, inhibitor, chemoproteomics; A-375; 5 µM).
